Measurements: ChEMBL document CHEMBL1131235, “(R)-(+)-2-[[[3-(Morpholinomethyl)-2H-chromen-8-yl]oxy]methyl] morpholine methanesulfonate: a new selective rat 5-hydroxytryptamine1B receptor antagonist” (J Med Chem, 1998)

What was measured:
[1] = species on record: Rattus norvegicus; assay: Percent control of the stimulation ratio S2 (second stimulation)/S1(first stimulation) at a concentration of 100 nM. (P<0.05); type: functional
[2] = system: Rattus norvegicus; assay: Effect on the wet dog shake response(WDS) in rats after 10 determinations at a dose of 3 mg/kg, sc pretreated with saline; type: functional; details: route subcutaneous
Procedure, shortened: (§1)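 Rats were pretreated with pCPA 200 mg/kg ip or saline at 72 and 48 h before compound, 3 mg/kg sc. Wet dog shakes (whole-body and head shakes) were counted from 5 to 65 min after injection. Groups of 8-10 rats were compared with saline-treated rats (n = 30), Dunnett's t-test after ANOVA.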

[3] = molecular target: T1, Adrenergic receptor alpha-1 (Rattus norvegicus, UniProt P15823+P23944+P43140); assay: Binding affinity against Alpha-1 adrenergic receptor in rat cortex using [3H]prazosin as the radioligand.; type: tissue-based, Brain
T1 sequence (P15823 whole entry): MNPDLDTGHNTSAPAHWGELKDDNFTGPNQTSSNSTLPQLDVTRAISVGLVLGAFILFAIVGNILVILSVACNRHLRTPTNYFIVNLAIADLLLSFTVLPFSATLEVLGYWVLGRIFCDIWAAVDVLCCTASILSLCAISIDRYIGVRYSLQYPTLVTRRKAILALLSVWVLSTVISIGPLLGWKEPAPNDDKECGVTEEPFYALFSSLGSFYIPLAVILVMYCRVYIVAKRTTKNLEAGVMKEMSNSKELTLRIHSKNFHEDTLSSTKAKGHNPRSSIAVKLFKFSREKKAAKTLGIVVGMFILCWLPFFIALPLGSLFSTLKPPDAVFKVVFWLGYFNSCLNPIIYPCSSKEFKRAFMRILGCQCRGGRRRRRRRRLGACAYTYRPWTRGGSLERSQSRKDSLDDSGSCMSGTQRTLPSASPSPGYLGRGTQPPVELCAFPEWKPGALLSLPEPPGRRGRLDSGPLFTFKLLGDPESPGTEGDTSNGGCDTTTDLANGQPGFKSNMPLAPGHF
T1 sequence (P23944 whole entry): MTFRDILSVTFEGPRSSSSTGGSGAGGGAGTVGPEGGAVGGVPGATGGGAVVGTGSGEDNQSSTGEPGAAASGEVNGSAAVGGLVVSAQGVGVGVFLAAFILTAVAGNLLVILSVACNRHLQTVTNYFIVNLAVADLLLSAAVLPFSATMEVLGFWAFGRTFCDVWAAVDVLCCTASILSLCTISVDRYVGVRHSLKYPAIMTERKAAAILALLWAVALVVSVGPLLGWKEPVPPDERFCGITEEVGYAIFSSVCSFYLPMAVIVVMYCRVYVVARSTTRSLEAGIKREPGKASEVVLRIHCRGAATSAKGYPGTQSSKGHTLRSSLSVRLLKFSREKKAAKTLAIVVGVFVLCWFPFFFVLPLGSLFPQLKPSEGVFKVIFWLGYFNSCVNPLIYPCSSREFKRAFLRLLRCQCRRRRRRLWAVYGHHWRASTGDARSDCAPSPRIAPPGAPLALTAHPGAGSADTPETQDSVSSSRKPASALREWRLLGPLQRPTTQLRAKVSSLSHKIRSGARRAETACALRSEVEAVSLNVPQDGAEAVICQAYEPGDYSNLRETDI
T1 sequence (P43140 whole entry): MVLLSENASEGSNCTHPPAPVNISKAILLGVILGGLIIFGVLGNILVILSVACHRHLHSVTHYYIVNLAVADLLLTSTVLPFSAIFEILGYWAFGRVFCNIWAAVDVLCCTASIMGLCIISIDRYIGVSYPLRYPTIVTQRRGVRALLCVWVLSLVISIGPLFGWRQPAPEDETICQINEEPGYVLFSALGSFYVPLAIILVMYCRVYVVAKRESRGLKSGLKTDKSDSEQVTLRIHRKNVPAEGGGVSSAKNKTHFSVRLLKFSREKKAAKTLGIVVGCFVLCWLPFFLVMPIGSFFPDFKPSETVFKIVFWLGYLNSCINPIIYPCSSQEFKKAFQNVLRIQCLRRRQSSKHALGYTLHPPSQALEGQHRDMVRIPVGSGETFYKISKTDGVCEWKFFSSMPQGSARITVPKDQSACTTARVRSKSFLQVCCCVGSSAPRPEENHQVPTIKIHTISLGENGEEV
Procedure, shortened: (§2)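 Binding by the Jackson et al. method. 5-HT1A used [3H]OH-DPAT on rat hippocampus. α1 used [3H]prazosin, α2 [3H]RX821002 and β [3H]dihydroalprenolol, all on rat cortex. D1 used [3H]SCH-23390 on rat striatum. D2 used [3H]raclopride on LtkhD2A cell membranes.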

[4] = molecular target: T2, 5-hydroxytryptamine receptor 1A (Rattus norvegicus, UniProt P19327); assay: Binding affinity against 5-hydroxytryptamine 1A receptor from rat hippocampus using [3H]8-OH-DPAT as the radioligand.; type: tissue-based; procedure, shortened: as §2
T2 sequence (P19327 whole entry): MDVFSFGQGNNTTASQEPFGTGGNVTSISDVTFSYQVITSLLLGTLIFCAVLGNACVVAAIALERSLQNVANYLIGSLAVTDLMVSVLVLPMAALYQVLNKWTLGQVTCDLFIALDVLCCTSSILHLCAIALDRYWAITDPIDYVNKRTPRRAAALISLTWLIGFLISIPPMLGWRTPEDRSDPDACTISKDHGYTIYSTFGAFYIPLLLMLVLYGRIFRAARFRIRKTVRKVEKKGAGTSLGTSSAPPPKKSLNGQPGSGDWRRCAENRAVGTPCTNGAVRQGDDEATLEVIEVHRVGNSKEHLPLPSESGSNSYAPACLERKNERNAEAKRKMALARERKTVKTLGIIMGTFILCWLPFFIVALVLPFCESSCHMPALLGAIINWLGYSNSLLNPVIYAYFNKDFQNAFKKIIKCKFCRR

[5] = Potentiation of K+ stimulated release of [3H]5-HT from brain slices at a concentration of 1000 nM. (activity expressed as ratio of S2 (second stimulation)/S1(first stimulation)); type: functional, Rattus norvegicus
Procedure, shortened: (§3)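 Rat occipital cortex slices (0.3 × 0.3 mm) preloaded with [3H]-5-HT, superfused at 0.4 mL/min with oxygenated Krebs-Henseleit pH 7.4 containing 2.5 μM citalopram. Two 4-min 25 mM KCl pulses at 62 and 98 min, compound present for 72 min spanning S2. Fractional release counted by liquid scintillation. S2/S1 ratio reported, also as % of control; n=3–8.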

[6] = system: Rattus norvegicus; assay: Effect on the wet dog shake response(WDS) in rats after 9 determinations at a dose of 3mg/kg, sc pretreated with 200 mg/kg ip of pCPA.; type: functional; details: route subcutaneous; procedure, shortened: as §1
[7] = molecular target: Sigma non-opioid intracellular receptor 1 (Rattus norvegicus, UniProt Q9R0C9); assay: Binding affinity against sigma receptor from rat whole brains using [3H]DTG as the radioligand.
Chain of Sigma non-opioid intracellular receptor 1 (Q9R0C9 whole entry): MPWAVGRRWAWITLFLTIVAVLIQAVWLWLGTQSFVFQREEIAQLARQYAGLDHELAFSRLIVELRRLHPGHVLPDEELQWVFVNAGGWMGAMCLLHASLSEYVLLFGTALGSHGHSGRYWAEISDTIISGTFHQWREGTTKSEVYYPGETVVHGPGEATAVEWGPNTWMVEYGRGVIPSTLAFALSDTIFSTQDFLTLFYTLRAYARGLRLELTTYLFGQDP
Procedure, shortened: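 Whole rat brain membranes labelled with [3H]DTG (N,N-di(o-tolyl)guanidine), following Ross.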

[8] = Potentiation of K+ stimulated release of [3H]5-HT from brain slices at a concentration of 100 nM. (activity expressed as ratio of S2 (second stimulation)/S1(first stimulation)); type: functional, Rattus norvegicus; procedure, shortened: as §3

Structure (SMILES)	Control [1] [%]	No. of WDS/60 min [2]	Ki [3] [µM]	Ki [4] [µM]	Potentiation [5]	No. of WDS/60 min [6]	Ki [7] [µM]	Potentiation [8]
C1=C(CN2CCOCC2)COc2c1cccc2OC[C@H]1CNCCO1.CS(=O)(=O)O	131	17	> 10	> 10	1.44	9.2	> 10	1.23
C1=C(CN2CCOCC2)COc2c1cccc2OC[C@@H]1CNCCO1.Cl	–	–	> 10	> 10	–	–	> 10	–
